Bioassay records (PubChem BioAssay)
Shown are actives, neighbours in structure and some others; about 3% of the full set was active somewhere.
Cardio protect: protects H9c2 cardiomyocytes from peroxide injury. H2O2 injury protection, ATPLite, 2 h. protection from H2O2 cell death, % at 20 µM. 360,000 tested, 0.63% active;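 active = compounds giving at least 50% protection of heart cells from peroxide-induced death in the single-dose screen, raw or plate-pattern-corrected value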
SENP1 inh: inhibitors of human SENP1 SUMO protease catalytic domain | AID 624204 | 360,000 tested, 0.21% active | Q9P0U3 | inhibition, % at 10 µM | recombinant SENP1 catalytic domain, CyPet-SUMO1-YPet FRET cleavage;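 active = inhibition at least 30% at 10 µM, raw YFP signal under a set limit, fluorescence ratio 0.5 to 1.5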
Target sequence (Q9P0U3 419-644 limits assumed): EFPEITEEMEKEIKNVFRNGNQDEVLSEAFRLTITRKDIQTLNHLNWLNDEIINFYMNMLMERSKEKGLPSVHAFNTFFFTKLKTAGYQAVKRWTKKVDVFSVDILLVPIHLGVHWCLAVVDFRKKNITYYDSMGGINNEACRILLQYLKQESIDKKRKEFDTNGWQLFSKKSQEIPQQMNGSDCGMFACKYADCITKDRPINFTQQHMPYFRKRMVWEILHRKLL
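system = hSENP1 catalytic domain, recombinant | reagent = SFCypet-SUMO1-SFYpet substrate at 25 nM | doses = one dose per compound, 10 µM, 0.5% DMSO | incubation = enzyme reaction for 50 min at room temperature, dark | measured by = FRET, CFP and YFP emission | controls = no-enzyme low, enzyme-DMSO high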
Pemphigus Ab inh: inhibitors of pemphigus antibody binding to human desmoglein-3. DSG3-coupled beads, scFv-anti-DSG3-GFP binding, flow cytometry; hits give low values. P32926. binding (percent of control), % at 10 µM. 310,000 tested, 0.48% active;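 active = binding more than 3 SD below its plate's average and above zero; inconclusive = below that plate limit but binding exactly zero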;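 note: hits lower antibody fragment binding to DSG3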
HNF4A DNA FP: change in binding of human HNF4 alpha to DNA. P41235. HNF4a-FITC DNA binding, fluorescence polarization, 1 h. activity change, % at 10 µM. 360,000 tested, 0.3% active. AID 1224865; in the data active = activity change above about 30%, passing the limit was not always enough
Myeloid diff MLP: promotes myeloid progenitor differentiation. ER-HoxA9 myeloid progenitors, lysozyme-GFP differentiation, flow cytometry. calls only at 10 µM. 360,000 tested, 1% active. AID 624256;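 active = normalized GFP-positive differentiation at or above the plate's own cutoff, the solvent-only control mean plus 3 SD; inconclusive = no clear call, values can overlap the other calls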;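 note: cells exposed to compound for four days before flow analysis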
Exocytosis inh: lytic granule exocytosis inhibition; TALL-104 LAMP-1 surface exposure, flow cytometry; cells stimulated with thapsigargin and PMA; 360,000 tested, 0.66% active; inhibition, % at 10 µM;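 active = inhibition above about 55%, limit read from the data; inconclusive = no clear call, values can overlap the other calls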
Numbers stand for hits; – = inactive; ? = inconclusive; · = no result given; + = active, no number; ! = not active in a repeat.

SMILES	Cardio protect	SENP1 inh	Pemphigus Ab inh	HNF4A DNA FP	Myeloid diff MLP	Exocytosis inh
COc1ccc(C)cc1NC(=O)CCNS(=O)(=O)c1ccc2c(c1)CC(C)N2C(C)=O (centres undefined)	–	–	–	–	–	–
CSc1nc2nccc(-c3ccc4c(c3)OCO4)n2n1	–	–	103.6	–	–	–
O=C1c2ccccc2NC(c2cccc([N+](=O)[O-])c2)N1O (centres undefined)	–	–	–	–	–	–
O=C(NC(=S)Nc1ccc(NC(=O)c2cccs2)cc1)c1cc2ccccc2o1	–	–	70	–	–	–
COc1ccccc1/C=N/NC(=O)c1ccc(CN2C(=O)c3cccc4cccc2c34)cc1	–	–	65.3	–	–	–
COc1ccc(Cl)cc1NC(=O)CN(C)C(=O)Cc1n[nH]c(=O)c2ccccc12	100	–	–	–	–	–
O=C(Cn1cc(/C=N/NC(=O)c2ccccc2Br)c2ccccc21)Nc1ccc(F)cc1	–	–	–	–	–	–
COC(=O)c1c(C)[nH]c(C(=O)/C=C/c2ccccc2)c1C	–	–	–	–	+	–
CC(O)CNc1ccc(-c2nn(C)c(=O)c3ccccc23)cc1[N+](=O)[O-] (centres undefined)	–	–	–	–	–	–
CC(C)=CCN1CCN(Cc2ccc(N3CCNC3=O)cc2)CC1CCO (centres undefined)	–	–	–	–	–	–
COC(=O)c1ccc(NC(=O)C2C3C=CC(C3)C2C(=O)O)cc1 (centres undefined)	–	–	–	–	–	–
O=C(C[C@H]1C/C=C\CC[C@H](Cc2ccc(F)cc2)C(=O)O[C@@H](c2ccccc2)CNC1=O)N[C@H](CO)Cc1ccccc1	50.7	–	–	–	–	–
O=c1[nH]c2cc3c(cc2cc1CN(Cc1nnnn1CC1CCCO1)C1CCCCC1)OCO3 (centres undefined)	57	–	–	–	–	–
CCCCn1c(N)c(N(CCOC)C(=O)c2ccco2)c(=O)[nH]c1=O	–	–	–	–	–	–
Cc1ccc(C)c2[nH]c(=O)c(CN(Cc3ccco3)S(=O)(=O)c3ccc4c(c3)OCCO4)cc12	–	–	–	–	+	–
Cc1ccc(S(=O)(=O)N2C[C@H]3C(=O)C[C@@H](c4ccccc4)N(S(=O)(=O)c4ccc(C)cc4)[C@H]3C[C@H]2c2ccccc2)cc1	–	–	–	–	–	–
COc1ccc(/C=C2/C(=O)N=C(N)N2C)cc1OC	–	–	–	–	+	–
OCCc1c[nH]c2ccc(OCc3ccccc3)cc12	–	–	–	–	–	–
COc1ccc(Cl)cc1NC(=O)CN1c2ccccc2CC1C (centres undefined)	–	–	–	33	–	–
CN(C)CCCN(C(=O)/C=C/c1cccs1)c1nc2c(F)cccc2s1	–	–	–	–	–	56.8
CC(=O)c1cccc(NC(=O)C2CCCN2S(=O)(=O)c2ccccc2C(F)(F)F)c1 (centres undefined)	–	–	69	–	–	–
Cc1oc(-c2ccc(Cl)cc2)nc1CS(=O)CC(=O)NCc1ccccc1 (centres undefined)	–	–	67	–	?	–
CCc1ccc2[nH]c(O)c(N=Nc3nc(-c4ccccc4)cs3)c2c1	–	33	–	–	–	–
O=C(O)Cc1ccc2oc(-c3cccnc3)nc2c1	–	–	–	–	–	–
Cc1oc2c(O)c(O)ccc2c(=O)c1-c1ccc(Cl)cc1	72	–	–	–	–	–
SMILES	Cardio protect	SENP1 inh	Pemphigus Ab inh	HNF4A DNA FP	Myeloid diff MLP	Exocytosis inh
O=C(N/N=C/c1cccc2ccccc12)c1n[nH]c2c1CCCC2	–	–	–	–	+	–
O=C(CN1CCN(Cc2ccccc2)CC1)Nc1ccc(Br)cc1	–	–	–	–	–	–
O=C(CN1C(=O)C2CC=CCC2C1=O)Nc1ccc(OC(F)(F)F)cc1 (centres undefined)	–	–	–	–	–	–
COc1ccc(NC(=O)CSc2nnc(C3CCCCC3)o2)c(OC)c1	–	–	·	–	+	–
O=c1[nH]c2cc(O)ccc2c2ccccc12	57	–	·	–	–	–
O=C1c2cccnc2C(=O)N1Cc1ccc(S(=O)(=O)N2CCOc3ccc(Cl)cc32)cc1	–	–	–	–	–	–
COc1ccc(S(=O)(=O)N2CCC(C(=O)Nc3ccc4c(c3)OCCO4)CC2)cc1OC	–	–	–	–	–	–
Oc1cccc(/C=N/Nc2nn3cnnc3c3ccccc23)c1	–	–	–	–	–	–
Cc1cccc(-n2c(SCC(=O)Nc3ncc(Cl)cc3Cl)nc3ccccc32)c1	–	–	–	–	+	–
CC(C)CCNC(=O)NC(=O)COC(=O)/C=C/c1cccc([N+](=O)[O-])c1	–	–	·	–	+	–
COc1ccc(C2(O)C(=O)Nc3ccc(C)cc32)cc1OC (centres undefined)	–	–	–	–	–	–
COc1ccc(NCc2nnc(SCC(=O)Nc3ccc(OC)cc3OC)o2)cc1	–	–	–	–	–	–
C=CCN1C(=O)/C(=C/c2ccsc2)SC1=S	–	–	–	–	–	–
C/C(=N\NC(=O)c1nnn(-c2nonc2N)c1CN(C)c1ccccc1)c1ccccc1O	57	–	–	–	?	–
CCCCNC(=O)C[C@@H]1C[C@@]2(C(=O)OC)CCCCC=C2N(CCC2=CCCCC2)C1=O	·	–	·	–	–	–
CC(C)COc1ccc(C(=O)N2C(=O)c3ccc(N)cc3C2=O)cc1	–	–	39	–	–	–
O=[N+]([O-])c1ccc(CSCc2ccc([N+](=O)[O-])cc2)cc1	–	–	·	–	–	–
O/C(=C\c1nc2ccccc2nc1/C=C(\O)c1ccccc1)c1ccccc1	–	–	–	–	+	–
CCOC(=O)c1nn(-c2ccccc2)c(=O)c2c(N)scc12	–	–	–	–	–	–
CC(C)n1nnnc1C1c2ccccc2C(=O)N1Cc1ccc(F)cc1 (centres undefined)	·	–	·	–	–	–
CC(C)(C)NC(=O)C(c1cccs1)N(C(=O)c1csnn1)c1cccc(F)c1 (centres undefined)	–	–	–	–	–	–
O=C(CCS(=O)(=O)c1ccccc1)Nc1nc(-c2ccccn2)cs1	51	–	–	–	–	–
O=C(COC(=O)/C=C/c1ccc(Cl)cc1)Nc1ccc2c(c1)OCCO2	–	–	–	–	–	–
CCc1cc(-c2n[nH]c(C)c2-c2ccccc2Cl)c(O)cc1OC	–	–	–	–	–	–
Cc1ccc(C(=O)Nc2c(N)nc(SCC(=O)NCC3CCCO3)[nH]c2=O)cc1 (centres undefined)	–	–	–	–	–	–
COc1cc(C(=O)N2C[C@H]3CON(C)[C@H]3C[C@H]2c2ccc(N3CCCCC3)cc2)cc(OC)c1OC	–	–	·	–	–	–
